Source: ChEMBL document CHEMBL1151448, “Comparative antianaerobic activities of doripenem determined by MIC and time-kill analysis” (2008)
Converted amounts (≈) assume the structure as drawn. The source made the active and inactive calls. The calls are words filed in the database; no cut-off is given here.

Columns and labels:
Porphyromonas gingivalis = experiment: Antimicrobial activity against Porphyromonas gingivalis isolated from intra-abdominal infection and pelvic inflammatory disease patients after 48 hrs by agar dilution method; assay type: functional
Procedure, shortened: (§1)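 CLSI agar dilution on brucella blood agar supplemented with laked sheep blood, hemin and vitamin K. Inocula of about 1 × 10^5 CFU/spot were applied by Steers replicator, and plates were incubated 48 h at 35°C in an anaerobic glove box. MIC was the concentration giving marked growth reduction versus the anaerobic control plate. QC strains were included each run, and β-lactamase was detected by Cefinase disk.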

[1] = tested on: Parabacteroides distasonis; experiment: Antimicrobial activity against beta lactamase-positive Bacteroides distasonis isolated from intra-abdominal infection and pelvic inflammatory disease patients after 48 hrs by agar dilution method; assay type: functional; procedure, shortened: as §1
Phocaeicola vulgatus = experiment: Antimicrobial activity against beta lactamase-positive Bacteroides vulgatus isolated from intra-abdominal infection and pelvic inflammatory disease patients after 48 hrs by agar dilution method; assay type: functional; procedure, shortened: as §1
Prevotella intermedia [2] = experiment: Antimicrobial activity against beta lactamase-positive Prevotella intermedia isolated from intra-abdominal infection and pelvic inflammatory disease patients after 48 hrs by agar dilution method; assay type: functional; procedure, shortened: as §1
Clostridioides difficile [3] = experiment: Antimicrobial activity against Clostridium difficile isolated from intra-abdominal infection and pelvic inflammatory disease patients after 48 hrs by time kill analysis; assay type: functional
Procedure, shortened: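 Macrodilution in prereduced brucella broth with 5% laked horse blood cells, 5 μg/ml hemin and 1 μg/ml vitamin K1. Final inoculum 10^6 to 10^7 CFU/ml, prepared inside the anaerobe chamber. Vials incubated 48 h at 35°C in a shaking water bath. MIC read by inspecting the time-kill tubes, alongside an antibiotic-free growth control.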

Clostridioides difficile [4] = experiment: Bactericidal activity against Clostridium difficile isolated from intra-abdominal infection and pelvic inflammatory disease patients assessed as bacterial killing at 2 times MIC after 48 hrs by time kill analysis; assay type: functional
Procedure, shortened: (§2)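 Macrodilution time-kill in prereduced brucella broth with 5% laked horse blood, hemin 5 μg/ml and vitamin K1 1 μg/ml, at final inoculum 10^6–10^7 CFU/ml. […] Viable counts were taken at 6, 12, 24 and 48 h on plates incubated 48 h anaerobically. 99.9% kill was taken as bactericidal.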

[5] = tested on: Clostridium paraputrificum; experiment: Antimicrobial activity against Clostridium paraputrificum isolated from intra-abdominal infection and pelvic inflammatory disease patients after 48 hrs by agar dilution method; assay type: functional; procedure, shortened: as §1
Bacteroides fragilis [6] = experiment: Antimicrobial activity against beta lactamase-positive Bacteroides fragilis isolated from intra-abdominal infection and pelvic inflammatory disease patients after 48 hrs by time kill analysis; assay type: functional
Procedure, shortened: (§3)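 The MIC was read by inspecting macrodilution time-kill tubes. Vials held prereduced brucella broth with 5% laked horse blood cells, hemin 5 μg/ml and vitamin K1 1 μg/ml. Final inoculum was 10^6–10^7 CFU/ml, prepared inside the anaerobe chamber. Vials were incubated 48 h at 35°C in a shaking water bath.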

Fusobacterium nucleatum [7] = experiment: Antimicrobial activity against beta lactamase-positive Fusobacterium nucleatum isolated from intra-abdominal infection and pelvic inflammatory disease patients after 48 hrs by agar dilution method; assay type: functional; procedure, shortened: as §1
Prevotella intermedia [8] = experiment: Bactericidal activity against beta lactamase-positive Prevotella intermedia isolated from intra-abdominal infection and pelvic inflammatory disease patients assessed as bacterial killing at MIC after 24 hrs by time kill analysis; assay type: functional
Procedure, shortened: (§4)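 Anaerobic macrodilution time-kill. Inoculum from brucella blood plates, prepared and diluted in prereduced brucella broth inside the anaerobe chamber. Final 10^6 to 10^7 CFU/ml in prereduced brucella broth with 5% laked horse blood cells, 5 μg/ml hemin and 1 μg/ml vitamin K1. […] Shaken at 35°C for 48 h. Viable counts taken at 6, 12, 24 and 48 h. 99.9% kill taken as bactericidal.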

[9] = tested on: Fusobacterium necrophorum; experiment: Antimicrobial activity against Fusobacterium necrophorum isolated from intra-abdominal infection and pelvic inflammatory disease patients after 48 hrs by agar dilution method; assay type: functional; procedure, shortened: as §1
Finegoldia magna [10] = experiment: Bactericidal activity against beta lactamase-positive Finegoldia magna isolated from intra-abdominal infection and pelvic inflammatory disease patients assessed as 99.9% bacterial killing at 2 times MIC after 48 hrs by time kill analysis; assay type: functional, organism-based; procedure, shortened: as §2
Prevotella bivia = experiment: Antimicrobial activity against beta lactamase-positive Prevotella bivia isolated from intra-abdominal infection and pelvic inflammatory disease patients after 48 hrs by agar dilution method; assay type: functional; procedure, shortened: as §1
Bacteroides fragilis [11] = experiment: Antimicrobial activity against beta lactamase-positive Bacteroides fragilis isolated from intra-abdominal infection and pelvic inflammatory disease patients after 48 hrs by agar dilution method; assay type: functional; procedure, shortened: as §1
Fusobacterium nucleatum [12] = experiment: Bactericidal activity against beta lactamase-positive Fusobacterium nucleatum isolated from intra-abdominal infection and pelvic inflammatory disease patients assessed as bacterial killing at 2 times MIC after 48 hrs by time kill analysis; assay type: functional; procedure, shortened: as §4
Finegoldia magna [13] = experiment: Antimicrobial activity against Finegoldia magna isolated from intra-abdominal infection and pelvic inflammatory disease patients after 48 hrs by agar dilution method; assay type: functional; procedure, shortened: as §1
Prevotella intermedia [14] = experiment: Bactericidal activity against beta lactamase-positive Prevotella intermedia isolated from intra-abdominal infection and pelvic inflammatory disease patients assessed as bacterial killing at 2 times MIC after 48 hrs by time kill analysis; assay type: functional; procedure, shortened: as §4
Prevotella nigrescens = experiment: Antimicrobial activity against beta lactamase-positive Prevotella nigrescens isolated from intra-abdominal infection and pelvic inflammatory disease patients after 48 hrs by agar dilution method; assay type: functional; procedure, shortened: as §1
[15] = tested on: Paeniclostridium sordellii; experiment: Antimicrobial activity against Clostridium sordellii isolated from intra-abdominal infection and pelvic inflammatory disease patients after 48 hrs by agar dilution method; assay type: functional; conditions: Paraclostridium sordellii; procedure, shortened: as §1
Clostridium cadaveris = experiment: Antimicrobial activity against Clostridium cadaveris isolated from intra-abdominal infection and pelvic inflammatory disease patients after 48 hrs by agar dilution method; assay type: functional; procedure, shortened: as §1
Finegoldia magna [16] = experiment: Bactericidal activity against beta lactamase-positive Finegoldia magna isolated from intra-abdominal infection and pelvic inflammatory disease patients assessed as bacterial killing at MIC after 24 hrs by time kill analysis; assay type: functional; procedure, shortened: as §4
Bacteroides ovatus = experiment: Antimicrobial activity against beta lactamase-positive Bacteroides ovatus isolated from intra-abdominal infection and pelvic inflammatory disease patients after 48 hrs by agar dilution method; assay type: functional; procedure, shortened: as §1
Fusobacterium mortiferum = experiment: Antimicrobial activity against beta lactamase-positive Fusobacterium mortiferum isolated from intra-abdominal infection and pelvic inflammatory disease patients after 48 hrs by agar dilution method; assay type: functional; procedure, shortened: as §1
[Clostridium] innocuum = Antimicrobial activity against Clostridium innocuum isolated from intra-abdominal infection and pelvic inflammatory disease patients after 48 hrs by agar dilution method; assay type: functional; procedure, shortened: as §1
[17] = tested on: Bacteroides thetaiotaomicron; experiment: Antimicrobial activity against beta lactamase-positive Bacteroides thetaiotaomicron isolated from intra-abdominal infection and pelvic inflammatory disease patients after 48 hrs by time kill analysis; assay type: functional; procedure, shortened: as §3
[18] = tested on: Porphyromonas asaccharolytica; experiment: Antimicrobial activity against Porphyromonas asaccharolyticus isolated from intra-abdominal infection and pelvic inflammatory disease patients after 48 hrs by agar dilution method; assay type: functional; procedure, shortened: as §1
Thomasclavelia ramosa = experiment: Antimicrobial activity against Clostridium ramosum isolated from intra-abdominal infection and pelvic inflammatory disease patients after 48 hrs by agar dilution method; assay type: functional; procedure, shortened: as §1
Finegoldia magna [19] = experiment: Bactericidal activity against beta lactamase-positive Finegoldia magna isolated from intra-abdominal infection and pelvic inflammatory disease patients assessed as bacterial killing at 2 times MIC after 48 hrs by time kill analysis; assay type: functional; procedure, shortened: as §4

C[C@@H](O)[C@H]1C(=O)N2C(C(=O)O)=C(S[C@@H]3CN[C@H](C(=O)Nc4cccc(C(=O)O)c4)C3)[C@H](C)[C@H]12
MIC (Porphyromonas gingivalis): ≤ 0.016 µg/mL
MIC [1]: 0.5 µg/mL (≈ 1.05 µM)
MIC50 [1]: 0.5 µg/mL (≈ 1.05 µM)
MIC90 [1]: 1 µg/mL (≈ 2.1 µM)
MIC50 (Phocaeicola vulgatus): 0.125 µg/mL (≈ 0.263 µM)
MIC90 (Phocaeicola vulgatus): 2 µg/mL (≈ 4.21 µM)
MIC50 (Prevotella intermedia [2]): 0.03 µg/mL (≈ 0.0631 µM)
MIC90 (Prevotella intermedia [2]): 0.25 µg/mL (≈ 0.526 µM)
MIC (Clostridioides difficile [3]): 4 µg/mL (≈ 8.41 µM)
Activity (Clostridioides difficile [4]): 99%
MIC [5]: 0.125 µg/mL (≈ 0.263 µM)
MIC (Bacteroides fragilis [6]): 0.25 µg/mL (≈ 0.526 µM)
MIC (Fusobacterium nucleatum [7]): ≤ 0.016 µg/mL
MIC50 (Fusobacterium nucleatum [7]): ≤ 0.016 µg/mL
MIC90 (Fusobacterium nucleatum [7]): 0.03 µg/mL (≈ 0.0631 µM)
Activity (Prevotella intermedia [8]): 90%
MIC [9]: ≤ 0.016 µg/mL
MIC50 [9]: ≤ 0.016 µg/mL
MIC90 [9]: 0.125 µg/mL (≈ 0.263 µM)
Activity (Finegoldia magna [10]): inactive
MIC50 (Prevotella bivia): 0.25 µg/mL (≈ 0.526 µM)
MIC90 (Prevotella bivia): 0.25 µg/mL (≈ 0.526 µM)
MIC (Bacteroides fragilis [11]): 0.25 µg/mL (≈ 0.526 µM)
MIC50 (Bacteroides fragilis [11]): 0.25 µg/mL (≈ 0.526 µM)
MIC90 (Bacteroides fragilis [11]): 2 µg/mL (≈ 4.21 µM)
Activity (Fusobacterium nucleatum [12]): 99%
MIC50 (Finegoldia magna [13]): 0.06 µg/mL (≈ 0.126 µM)
MIC90 (Finegoldia magna [13]): 0.06 µg/mL (≈ 0.126 µM)
Activity (Prevotella intermedia [14]): 99%
MIC50 (Prevotella nigrescens): 0.03 µg/mL (≈ 0.0631 µM)
MIC90 (Prevotella nigrescens): 0.06 µg/mL (≈ 0.126 µM)
MIC [15]: 0.03 µg/mL (≈ 0.0631 µM)
MIC (Clostridium cadaveris): ≤ 0.016 µg/mL
Activity (Finegoldia magna [16]): 90%
MIC (Bacteroides ovatus): 0.5 µg/mL (≈ 1.05 µM)
MIC50 (Bacteroides ovatus): 0.5 µg/mL (≈ 1.05 µM)
MIC90 (Bacteroides ovatus): 2 µg/mL (≈ 4.21 µM)
MIC (Fusobacterium mortiferum): 0.06 µg/mL (≈ 0.126 µM)
MIC50 (Fusobacterium mortiferum): 0.06 µg/mL (≈ 0.126 µM)
MIC90 (Fusobacterium mortiferum): 0.5 µg/mL (≈ 1.05 µM)
MIC ([Clostridium] innocuum): 2 µg/mL (≈ 4.21 µM)
MIC50 ([Clostridium] innocuum): 2 µg/mL (≈ 4.21 µM)
MIC [17]: 0.5 µg/mL (≈ 1.05 µM)
MIC [18]: ≤ 0.016 µg/mL
MIC (Thomasclavelia ramosa): 1 µg/mL (≈ 2.1 µM)
MIC50 (Thomasclavelia ramosa): 1 µg/mL (≈ 2.1 µM)
Activity (Finegoldia magna [19]): 99%
